Experimental data reported in PMC3821739 (Organic & biomolecular chemistry, 2013).
Read-outs that look alike come from different tables or passages of the source.

Experiments:
RRE = settings: cited from earlier work
HIV-1 RRE IIB RNA [1] = assay: Dot blot assay, dissociation constant with wild-type RRE IIB RNA; format: binding; settings: for loss of binding affinity compared to BPBA1: RRE IIB
hexaloop RNA = assay: Dot blot assay with RRE IIB variant hexaloop RNA; format: binding, HIV-1
stem B deleted RNA = assay: Dot blot assay with RRE IIB variant stem B deleted RNA; format: binding, HIV-1
[2] = biological target: loop B/bulge A deleted RNA; assay: Dot blot assay with RRE IIB variant loop B/bulge A deleted RNA; format: binding, HIV-1
[3] = system: loop A(A-G)/B/bulge A deleted RNA; assay: Dot blot assay with RRE IIB variant loop A; format: binding, HIV-1
[4] = system: stem A/loop A deleted RNA; assay: Dot blot assay with RRE IIB variant stem A/loop A deleted RNA; format: binding, HIV-1
[5] = system: loop A/B/bulge A deleted RNA; assay: Dot blot assay with RRE IIB variant loop A/B/bulge A deleted RNA; format: binding, HIV-1
RRE IIB DNA = assay: Dot blot assay with DNA of the same RRE IIB sequence; format: binding, HIV-1
RRE IIB = assay: RNase protection; format: binding, HIV-1; settings: on ice
Summary of the method: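 5′-³²P-labelled RRE-IIB (10 nM) mixed with unlabelled RRE-IIB (200 nM), refolded at 95 °C for 3 min, then snap-cooled on ice. Test compound added in 10 mM Tris pH 7, 100 mM KCl, 10 mM MgCl₂, then 4 hr on ice. Digestion on ice: RNase V1 0.002 U for 10 min; T1 1 U or A 20 ng for 1 hr. Stopped by precipitation, run on 12% urea PAGE with an alkaline-hydrolysis ladder, autoradiography.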

HIV-1 RRE IIB RNA [6] = settings: read-out: binding affinity (Kd) of hit BPBA; dot blot; cited from earlier work

**Q.** For NC[C@@H]1O[C@H](O[C@H]2[C@@H](O)[C@H](O[C@@H]3[C@@H](O)[C@H](N)C[C@H](N)[C@H]3O[C@H]3O[C@H](CN)[C@@H](O)[C@H](O)[C@H]3N)O[C@@H]2CO)[C@H](N)[C@@H](O)[C@@H]1O [neomycin B], which “binding to RRE” value (RRE) is on record?
**A.** submicromolar

**Q.** Which Kd (HIV-1 RRE IIB RNA [1]; read-out: observed Kd in the presence of competing tRNA, 10-fold molar excess of bacterial tRNA relative to RRE IIB) does the source give for (WKK)2*KBBAYWY [BPBA1] here?
**A.** 2.1 µM

**Q.** What about the “increase of Kd compared to the wild type” value (hexaloop RNA) of the same compound?
**A.** ~ 3 fold

**Q.** And the Kd (stem B deleted RNA)?
**A.** 3.7 µM

**Q.** And the Kd [2]?
**A.** 8.7 µM

**Q.** What about the “lower affinity relative to RRE IIB” value [2] of the same compound?
**A.** 6 fold

**Q.** What about the “lower affinity relative to RRE IIB” value [3] of the same compound?
**A.** > 10 fold

**Q.** And the “lower affinity relative to RRE IIB” value [4]?
**A.** > 10 fold

**Q.** What about the “loss in binding affinity / selectivity relative to RRE IIB” value [5] of the same compound?
**A.** > 75 fold

**Q.** What about the “selectivity toward RNA over DNA” value (RRE IIB DNA; RRE IIB RNA versus RRE IIB DNA) of the same compound?
**A.** 23 fold

**Q.** And the Kd (RRE IIB DNA; read-out: dissociation constant)?
**A.** 31.8 ± 6.6 µM

**Q.** And the “protection of RRE IIB from cleavage by RNase A” value (RRE IIB; BPBA1 up to 20 µM)?
**A.** visibly protected U7, C21, and U36

**Q.** What about the “protection of RRE IIB from cleavage by RNase T1” value (RRE IIB; BPBA1 up to 20 µM) of the same compound?
**A.** no noticeable changes in band intensity

**Q.** What about the “protection of RRE IIB from cleavage by RNase V1” value (RRE IIB; region A16 through G19, BPBA1 0.2 µM to 20 µM) of the same compound?
**A.** concentration dependent protection

**Q.** What about the Kd (HIV-1 RRE IIB RNA [6]) of the same compound?
**A.** 1.4 µM

**Q.** Which “loss of binding affinity compared to BPBA1” value (shortened to “loss … compared to BPBA1”) (HIV-1 RRE IIB RNA [1]) does the source give for Ac(WKK)*KBBAYWY [LPBA3] here?
**A.** > 50 fold

**Q.** For WKKGKBBAYWY [LPBA1], which “loss … compared to BPBA1” value (HIV-1 RRE IIB RNA [1]) is on record?
**A.** > 50 fold

**Q.** For WKKGKBBAYWYWKK [LPBA5], which “loss … compared to BPBA1” value (HIV-1 RRE IIB RNA [1]) is on record?
**A.** at least 5 fold

**Q.** Which “loss … compared to BPBA1” value (HIV-1 RRE IIB RNA [1]) does the source give for WKKWKKGKBBAYWY [LPBA4] here?
**A.** at least 5 fold
